These results are taken from ChEMBL document CHEMBL1152758, “Synthesis and cytotoxic activity of new azepino[3',4':4,5]pyrrolo[2,1-a]isoquinolin-12-ones” (Bioorg Med Chem, 2009).

Bounds are passed on as bounds.

The subject of one test is PC-3. In words: Cytotoxicity against human PC3 cells after 48 hrs by SRB assay. Type of test: functional, cell-based. The following applies: PC-3, 48 h. The essentials: (§1)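 SRB protein-staining microculture growth assay following the Monks method. Cells were detached with 0.1% (w/v) trypsin-EDTA, counted by hemocytometer and diluted in complete medium to 5 × 10⁴ cells/mL (K-562, MCF-7), 7.5 × 10⁴ cells/mL (U-251, PC-3) or 10 × 10⁴ cells/mL (HCT-15). DMSO stocks were tested at 100, 31, 10, 3.1 and 1. After 48 h, cells were fixed in situ with 50% TCA for 60 min at 4 °C. IC50 is the mean of three experiments.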

The subject of a further test is U-251. The test is described as follows: Cytotoxicity against human U251 cells after 48 hrs by SRB assay. Type of test: functional, cell-based. The following applies: U-251, 48 h. In a few lines:
as §1

For the next test, the system named is K562. The test is described as follows: Cytotoxicity against human K562 cells after 48 hrs by SRB assay. Format: functional, cell-based. The following applies: K562, 48 h. The essentials:
as §1

In a further test the test system is HCT-15. In words: Cytotoxicity against human HCT15 cells after 48 hrs by SRB assay. Format: functional, cell-based. The note with it: HCT-15, 48 h. In a few lines:
as §1

For another test, the system named is MCF7. The test is described as follows: Cytotoxicity against human MCF7 cells after 48 hrs by SRB assay. Format: functional, cell-based. The note with it: MCF7, 48 h. In a few lines: as §1
Test [1] can be described thus: Inhibition of Marthasterias glacialis oocyte CDK1/Cyclin B.
Test [2] deals with Cyclin-dependent kinase 5/CDK5 activator 1 (Homo sapiens, UniProt Q00535). In words: Inhibition of recombinant CDK5/p25 expressed in Escherichia coli.
Test [3] deals with Glycogen synthase kinase-3 beta (Homo sapiens, UniProt P49841). In words: Inhibition of GSK3-beta expressed in Sf9 cells.
Sequence of Glycogen synthase kinase-3 beta (P49841 whole entry): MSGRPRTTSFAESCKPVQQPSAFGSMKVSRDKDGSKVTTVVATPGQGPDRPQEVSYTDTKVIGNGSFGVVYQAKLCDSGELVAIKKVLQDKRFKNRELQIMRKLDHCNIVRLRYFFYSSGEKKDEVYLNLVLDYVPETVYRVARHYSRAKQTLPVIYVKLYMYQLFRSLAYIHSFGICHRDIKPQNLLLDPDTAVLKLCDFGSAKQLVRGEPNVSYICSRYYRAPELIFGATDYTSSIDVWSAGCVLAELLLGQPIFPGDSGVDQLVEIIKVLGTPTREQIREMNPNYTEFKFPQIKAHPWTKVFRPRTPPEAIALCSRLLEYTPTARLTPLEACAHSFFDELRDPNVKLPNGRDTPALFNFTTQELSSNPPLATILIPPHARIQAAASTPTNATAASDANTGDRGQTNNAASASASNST

Sequence of Cyclin-dependent kinase 5/CDK5 activator 1 (Q00535 whole entry): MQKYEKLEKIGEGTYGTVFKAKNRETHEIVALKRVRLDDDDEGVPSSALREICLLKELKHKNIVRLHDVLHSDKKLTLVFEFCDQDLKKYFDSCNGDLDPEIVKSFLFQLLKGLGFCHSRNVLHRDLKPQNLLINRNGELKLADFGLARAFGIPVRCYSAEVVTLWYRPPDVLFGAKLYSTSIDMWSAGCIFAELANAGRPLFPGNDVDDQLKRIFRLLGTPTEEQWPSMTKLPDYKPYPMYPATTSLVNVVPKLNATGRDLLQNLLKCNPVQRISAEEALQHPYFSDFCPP
Sequence of Cyclin-dependent kinase 5/CDK5 activator 1 (Q15078 whole entry, further chain): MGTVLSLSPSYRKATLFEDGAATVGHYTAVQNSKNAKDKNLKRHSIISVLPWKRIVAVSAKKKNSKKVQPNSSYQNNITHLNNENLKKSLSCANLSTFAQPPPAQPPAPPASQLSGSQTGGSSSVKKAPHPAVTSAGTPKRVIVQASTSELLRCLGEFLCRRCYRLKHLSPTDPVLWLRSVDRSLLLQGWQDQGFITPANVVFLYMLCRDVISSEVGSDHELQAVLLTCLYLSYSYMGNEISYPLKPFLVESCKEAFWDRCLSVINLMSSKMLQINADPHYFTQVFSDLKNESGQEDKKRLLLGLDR

With `CC1(C)CNC(=O)c2cc3n(c2C1)CCc1cc(Br)ccc1-3`, the IC50 with PC-3 is 33.6 µM; in the test on U-251 it was 18.1 µM; in the test with K562, 36.1 µM; with HCT-15, 25.6 µM; in the test on MCF7, 43.1 µM; in test [1] it was > 10 µM. For the same compound, the IC50 in test [2] and in test [3] was > 10 µM throughout.
In the case of `COc1ccc2c(c1)CCn1c-2cc2c1CC(C)(C)CNC2=O`, the IC50 in the test on PC-3, in the test with U-251, in the test with K562, with HCT-15 and in the test on MCF7 was > 100 µM in each case.
Turning to `CC1(C)CNC(=O)c2cc(-c3ccc([N+](=O)[O-])cc3)n(-c3ccc(Cl)cc3)c2C1`, the half-maximal inhibitory concentration (IC50) in the test on PC-3 stood at 17.4 µM; in the test with U-251, 28.8 µM; in the test on K562, 15.1 µM; in the test on HCT-15, 20 µM; in the test with MCF7, 51.7 µM.
For `CC1(C)CNC(=O)c2cc3n(c2C1)CCc1cc(Cl)ccc1-3` the same measures were > 100 µM, > 100 µM, > 100 µM, 39.6 µM and > 100 µM.
In the same order, the values of `CC1(C)CNC(=O)c2cc3n(c2C1)CCc1ccccc1-3` are > 100 µM, > 100 µM, > 100 µM, > 100 µM and > 100 µM.
In the same order, the values of `CC1(C)CC(=O)c2cc3n(c2C1)CCc1cc(Br)ccc1-3` are 50.6 µM, 53.3 µM, 23.9 µM, 36 µM and 35 µM.
Take `COc1ccc2c(c1)CCn1c-2cc2c1CC(C)(C)CC2=O`: the IC50 is > 100 µM in the test on PC-3; > 100 µM with U-251; 57.5 µM in the test with K562; > 100 µM in the test on HCT-15; > 100 µM in the test with MCF7.
With `CC1(C)CC(=O)c2cc3n(c2C1)CCc1cc(Cl)ccc1-3`, the IC50 in the test with PC-3 is > 100 µM; with U-251, > 100 µM; in the test on K562 it was 10.2 µM; in the test with HCT-15 it was 24.8 µM; in the test on MCF7, 41.8 µM.
Take `CC1(C)CNC(=O)c2cc(-c3ccc([N+](=O)[O-])cc3)n(-c3ccc(Br)cc3)c2C1`: the IC50 was 21.1 µM with PC-3; 25.6 µM with U-251; > 100 µM in the test with K562; > 100 µM in the test with HCT-15; > 100 µM with MCF7.
`CC1(C)CNC(=O)c2cc3n(c2C1)CCc1cc(F)ccc1-3`: the IC50 in the test on PC-3 was > 100 µM; in the test with U-251 it was > 100 µM; in the test with K562, 33.7 µM; with HCT-15, > 100 µM; in the test on MCF7 it was 54.5 µM; in test [1] it was > 10 µM. Further, the IC50 in test [2] and in test [3] was > 10 µM throughout.
For `CC1(C)CC(=O)c2cc3n(c2C1)CCc1ccccc1-3`, the IC50 was > 100 µM in the test on PC-3; > 100 µM in the test with U-251; 36.8 µM with K562; > 100 µM in the test with HCT-15; > 100 µM in the test on MCF7.
Take `CC1(C)CNC(=O)c2cc3n(c2C1)CCc1cc([N+](=O)[O-])ccc1-3`: the IC50 with PC-3 is 25.8 µM; in the test with U-251, > 100 µM; with K562, > 100 µM; in the test with HCT-15, 29.5 µM; in the test on MCF7, 43.1 µM; in test [1], > 10 µM. Moreover, the IC50 in test [2] and in test [3] was > 10 µM throughout.
Regarding `CC1(C)CC(=O)c2cc3n(c2C1)CCc1cc([N+](=O)[O-])ccc1-3`, the IC50 is > 100 µM with PC-3; > 100 µM in the test with U-251; 73.7 µM in the test on K562; 16.7 µM in the test on HCT-15; > 100 µM with MCF7.
Turning to `CC1(C)CC(=O)c2cc3n(c2C1)CCc1cc(F)ccc1-3`, the IC50 in the test with PC-3 is > 100 µM; in the test with U-251 it was > 100 µM; in the test with K562, 27.2 µM; with HCT-15, 65.5 µM; in the test with MCF7, > 100 µM.
In the case of `O=C1Cc2c([nH]c3ccc([N+](=O)[O-])cc23)-c2ccccc2N1` [ALSTERPAULLONE], the half-maximal inhibitory concentration (IC50) in the test with PC-3 came out at 1.12 µM; in the test on U-251, 0.68 µM; with K562, 1.58 µM; in the test on HCT-15 it was 0.62 µM; with MCF7 it was 1.24 µM.
For `O=C1Cc2c([nH]c3ccc(Br)cc23)-c2ccccc2N1` [KENPAULLONE] the same measures were > 100 µM, > 100 µM, > 100 µM, 23.9 µM and > 100 µM.
